The source made the active and inactive calls. No cut-off for these calls is given here.
Columns and labels:
[1] = molecular target: T1, Lysine-specific demethylase 5B (Homo sapiens, UniProt Q9UGL1); test: Inhibition of recombinant human N-terminal FLAG-tagged KDM5B expressed in Sf9 insect cells at 10 uM using biotin-H3K4me as substrate by ALPHA relative to control
Outline: (§1)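 ALPHA demethylase assay. Recombinant KDM5B (4 nM) was preincubated with compound, then biotin-H3K4me3 peptide (64 nM) was added. Buffer: 10 μM α-KG, 100 μM ascorbate, 50 μM (NH4)2Fe(SO4)2, 50 mM HEPES pH 7.5, 0.01% Tween 20, 0.1% BSA. Read-out used streptavidin donor and H3K4me1-2 antibody acceptor beads. Data were normalized to blank control and IC50 fitted.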

[2] = molecular target: T2, Lysine-specific demethylase 4A (Homo sapiens) (UniProt O75164); test: Inhibition of KDM4A (unknown origin) at 0.25 uM relative to control
T2 sequence (whole entry): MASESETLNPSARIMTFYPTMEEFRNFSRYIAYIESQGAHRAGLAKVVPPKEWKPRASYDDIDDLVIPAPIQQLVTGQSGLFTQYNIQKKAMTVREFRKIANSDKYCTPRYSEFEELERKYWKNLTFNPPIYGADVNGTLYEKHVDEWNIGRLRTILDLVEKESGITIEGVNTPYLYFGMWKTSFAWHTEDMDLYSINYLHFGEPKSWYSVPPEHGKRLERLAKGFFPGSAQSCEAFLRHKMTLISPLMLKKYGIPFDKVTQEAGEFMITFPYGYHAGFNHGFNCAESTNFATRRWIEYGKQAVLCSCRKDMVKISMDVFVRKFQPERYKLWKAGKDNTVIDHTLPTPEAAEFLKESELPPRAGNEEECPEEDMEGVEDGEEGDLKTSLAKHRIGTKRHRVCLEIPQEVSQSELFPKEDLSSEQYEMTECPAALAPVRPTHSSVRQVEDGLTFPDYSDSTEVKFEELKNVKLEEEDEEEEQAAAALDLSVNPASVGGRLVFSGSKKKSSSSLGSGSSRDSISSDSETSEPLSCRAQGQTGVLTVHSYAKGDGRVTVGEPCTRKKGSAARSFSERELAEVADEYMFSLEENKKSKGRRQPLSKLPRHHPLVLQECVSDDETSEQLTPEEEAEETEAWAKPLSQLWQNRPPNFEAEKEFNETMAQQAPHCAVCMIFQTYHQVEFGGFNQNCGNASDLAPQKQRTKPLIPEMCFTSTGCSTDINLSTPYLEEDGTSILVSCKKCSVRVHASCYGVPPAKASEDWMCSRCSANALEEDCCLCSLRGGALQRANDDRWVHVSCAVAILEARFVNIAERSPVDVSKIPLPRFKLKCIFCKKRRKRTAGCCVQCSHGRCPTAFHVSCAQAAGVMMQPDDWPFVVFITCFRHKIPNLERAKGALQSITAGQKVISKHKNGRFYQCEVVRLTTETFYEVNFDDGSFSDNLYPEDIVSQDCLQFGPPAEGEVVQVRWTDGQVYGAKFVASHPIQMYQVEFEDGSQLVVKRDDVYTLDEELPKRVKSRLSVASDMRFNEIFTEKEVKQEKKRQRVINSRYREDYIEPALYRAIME

[3] = Cytotoxicity against human GES1 cells assessed as reduction in cell proliferation at 100 uM by MTS assay relative to control; assay type: cell-based; conditions: read-out: Activity
Outline: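 Normal human gastric epithelial GES-1 cells, seeded at 3×10^3 cells per well and exposed to 100 μM. Antiproliferation rate was read by MTS assay.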

[4] = molecular target: T1, Lysine-specific demethylase 5B; test: Inhibition of KDM5B in human MKN-45 cells assessed as increase in H3K4me3 accumulation measured after 5 days by Hoechst 33342 staining based immunofluorescence assay; assay type: cell-based; conditions: time 5.0 day
Outline: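 MKN45 cells were seeded and left 24 h, then treated for 5 days. Cells were fixed in 4% paraformaldehyde, permeabilised with 0.1% Triton X-100 for 20 min and blocked with 5% BSA for 1 h. H3K4me2 or H3K4me3 primary antibody was applied at 4°C overnight, followed by Alexa Fluor 488 secondary and Hoechst 33342 (5 µg/mL) nuclear stain. Signal was quantified by high content imaging; three independent experiments.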

[5] = molecular target: T1, Lysine-specific demethylase 5B; test: Inhibition of recombinant human N-terminal FLAG-tagged KDM5B expressed in Sf9 insect cells using biotin-H3K4me as substrate by ALPHA; outline: as §1
[6] = system: MKN-45; test: Antimigratory activity in human MKN-45 cells measured after 24 hrs by transwell assay; assay type: functional, cell-based
[7] = system: MKN-45; test: Inhibition of KDM4 in human MKN-45 cells assessed as increase in H3K9me2 accumulation at 0.5 to 20 uM measured after 5 days by Western blot analysis; assay type: cell-based; conditions: dose 0.5-20 µM, time 5.0 day
Outline: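 MKN45 cells were treated for 5 days and lysed in RIPA buffer. About 30 µg protein was run on 10% SDS-PAGE and transferred to 0.2 µm nitrocellulose, then blocked with 5% milk in PBS for 2 h. Blots were probed for histone methylation marks with histone 3 as loading control and detected by ECL.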

T1 sequence (Q9UGL1 whole entry): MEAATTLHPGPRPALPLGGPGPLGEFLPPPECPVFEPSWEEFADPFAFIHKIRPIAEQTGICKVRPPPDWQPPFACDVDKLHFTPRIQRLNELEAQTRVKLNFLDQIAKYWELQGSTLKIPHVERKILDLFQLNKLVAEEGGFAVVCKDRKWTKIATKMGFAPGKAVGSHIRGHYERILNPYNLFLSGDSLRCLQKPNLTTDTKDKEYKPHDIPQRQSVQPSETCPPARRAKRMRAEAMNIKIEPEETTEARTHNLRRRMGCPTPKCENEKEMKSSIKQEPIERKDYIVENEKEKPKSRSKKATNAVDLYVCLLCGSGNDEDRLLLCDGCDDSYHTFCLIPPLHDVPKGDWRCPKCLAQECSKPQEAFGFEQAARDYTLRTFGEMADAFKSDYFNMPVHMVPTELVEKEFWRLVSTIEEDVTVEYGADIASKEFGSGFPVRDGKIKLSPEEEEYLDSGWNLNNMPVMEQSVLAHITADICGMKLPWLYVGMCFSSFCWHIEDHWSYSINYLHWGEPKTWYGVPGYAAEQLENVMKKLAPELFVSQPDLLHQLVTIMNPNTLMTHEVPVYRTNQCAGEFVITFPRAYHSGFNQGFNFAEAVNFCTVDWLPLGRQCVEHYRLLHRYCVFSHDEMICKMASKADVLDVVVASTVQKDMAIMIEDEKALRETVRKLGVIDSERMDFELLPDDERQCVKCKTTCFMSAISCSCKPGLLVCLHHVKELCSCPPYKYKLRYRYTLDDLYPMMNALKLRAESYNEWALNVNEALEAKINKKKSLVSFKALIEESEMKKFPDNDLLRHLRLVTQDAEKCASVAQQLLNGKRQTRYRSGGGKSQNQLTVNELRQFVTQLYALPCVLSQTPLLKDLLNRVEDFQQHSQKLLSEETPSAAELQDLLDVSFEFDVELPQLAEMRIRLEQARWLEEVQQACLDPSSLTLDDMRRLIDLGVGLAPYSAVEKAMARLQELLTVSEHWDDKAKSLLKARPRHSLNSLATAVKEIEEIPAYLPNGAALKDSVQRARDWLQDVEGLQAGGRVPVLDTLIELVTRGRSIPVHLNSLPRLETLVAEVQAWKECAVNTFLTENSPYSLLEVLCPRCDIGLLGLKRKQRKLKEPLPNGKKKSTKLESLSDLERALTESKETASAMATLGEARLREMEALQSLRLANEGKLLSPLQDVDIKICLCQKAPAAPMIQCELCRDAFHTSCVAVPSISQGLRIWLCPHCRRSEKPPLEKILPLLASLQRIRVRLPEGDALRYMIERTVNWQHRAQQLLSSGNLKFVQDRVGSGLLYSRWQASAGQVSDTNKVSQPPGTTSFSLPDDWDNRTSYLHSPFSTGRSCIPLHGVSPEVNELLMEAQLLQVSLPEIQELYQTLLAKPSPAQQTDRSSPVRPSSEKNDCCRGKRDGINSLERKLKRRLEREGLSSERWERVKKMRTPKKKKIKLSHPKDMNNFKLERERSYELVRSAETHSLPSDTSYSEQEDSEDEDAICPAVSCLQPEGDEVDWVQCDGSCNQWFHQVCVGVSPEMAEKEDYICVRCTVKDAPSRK

In the case of `COc1ccc(-n2cc(C(=O)NCC(C)(C)N3CCOCC3)c(-c3ccccc3)n2)cc1`, the inhibition [1] is reported as 95.8%, the inhibition [2] is reported as 29.4% and the inhibition at 100 µM [3] is reported as < 10%. The inhibition [4] was “Dose-dependent effect”, the IC50 [5] was 24.4 nM and the Activity [6] was “Dose-dependent effect”. For the same compound, the inhibition [7] was “inactive”.

— ChEMBL document CHEMBL4680221, “Discovery of pyrazole derivatives as cellular active inhibitors of histone lysine specific demethylase 5B (KDM5B/JARID1B)” (Eur J Med Chem, 2020)
